# Results: PubChem BioAssay AID504382 (The Scripps Research Institute Molecular Screening Center, 2011)
# Screen size: about 2,500 compounds; about 460 (18%) were called active. Not all results are given here. A number with no mark means an inactive call.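 The calls were made as follows: active = mean activation above a cutoff of low control average plus 3 SD from the earlier screen (cut at about 12% in these data); inactive = the rest.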
# Assay: IANBD-channel fluorescence artefacts in buffer – biochemical, artefact control for cardiac RTF calcium sensitizer project, confirmation (AID 504382)
# Settings: IANBD fluorescence interference counterscreen, EC20 Ca2+, at 7.2 µM, stronger effect = higher value, scaled: EC20 calcium 0, EC100 calcium 100
# Method in brief: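 Doses – one dose of 7.2 µM, 0.7% DMSO · Buffer or medium – MOPS/KCl/MgCl2/EGTA/NTA/DTT buffer, pH 7.2 · Probe or stimulus – Ca2+ fixed at EC20, 0.472 mM · Measured by – fluorescence intensity, excitation 480 nm, emission 540 nm · Read-out – fluorescence interference versus control range · Timing – 15 min compound exposure at 25 °C · Replication – triplicate wells per compound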
row,Structure (SMILES),fluorescence artifact activation
1,CN1CCCN(Cc2cccc3ccccc23)CC1,0.24%
2,COCCN(C(=S)Nc1cccc(OC)c1)C1CCN(C(C)=O)CC1,0.16%
3,COCCN(C(=O)CN1CCCc2ccccc21)c1c(N)n(Cc2ccccc2)c(=O)[nH]c1=O,3.59%
4,Cc1ccc(/C=C/c2ccc(N(C)C)cc2)[n+](C)c1,1.46%
5,Cc1ccc(C(=O)NN2C(=O)/C(=C/c3cn(C)c4ccccc34)SC2=S)cc1,7.41%
6,CCn1c(SCC(=O)c2ccc(Cl)cc2)nnc1C(C)C,2.06%
7,CCN(CC)c1ccc(-c2sc(Nc3ccccc3)n[n+]2-c2ccc(F)cc2)cc1,3.87%
8,Cc1ccc(CNC(=O)c2ccc(S(=O)(=O)N3CCCCC3)cc2)cc1,-0.06%
9,Cc1ccc(CNc2cccnc2)cc1,0.43%
10,COc1ccc(C2c3ccc(O)cc3Oc3ncn(Cc4ccco4)c(=N)c32)cc1 (centres undefined),0.14%
11,CC(C)c1ccc(N2C(=O)/C(=C/N(C)C)SC2=S)cc1,18.9% (active)
12,COc1ccccc1NC(=O)COC(=O)c1cnc(C)cn1,14.7% (active)
13,CN1/C(=C\C=C2/SC(=S)NC2=O)C(C)(C)c2ccccc21,0.11%
14,COc1cc(OC)c(OC)cc1/C=C1\Oc2cc(OCC(=O)N3Cc4ccccc4C[C@H]3C(=O)O)ccc2C1=O,-0.01%
15,CCCN1CC=C2C(C#N)=C(N)C(C#N)(C#N)C(c3cccc(OC)c3OC)C2C1 (centres undefined),0.1%
16,CCN(CC)C(=O)C1CCC(CNS(=O)(=O)c2cccc3cccnc23)CC1 (centres undefined),-0.02%
17,Cc1cccc(C)c1NC(=O)CN(C1CCCCC1)S(C)(=O)=O,0.02%
18,O=C(NC1CC1)c1cccc2c1C(=O)c1ccc(N3CCC(Cc4ccccc4)CC3)cc1S2(=O)=O,-0.05%
19,Cc1cc(Br)ccc1SCC(=O)OCC(=O)Nc1ccccc1C#N,0.22%
20,CCC(=Cc1ccccc1OC)c1ccncc1,3.06%

row,Structure (SMILES),fluorescence artifact activation
1,CC(C(=O)N1CCc2ccccc2C1)N1C(=O)c2ccccc2C1=O (centres undefined),0.12%
2,CCOC(=O)COc1c(Cl)cc(C2NC(=S)NC(c3ccccc3)=C2C(C)=O)cc1OC (centres undefined),6.87%
3,COc1ccc(/C=c2\s/c(=C/C(=O)c3ccc(C)cc3)[nH]c2=O)cc1OC,0.04%
4,COc1ccc(/C=C2\CC/C(=C\c3ccc(OC)cc3OC)C2=O)c(OC)c1,9.84%
5,COC(=O)c1sccc1Oc1ccc(Cl)cc1N1C(=O)CCC1=O,0.03%
6,COc1ccc2c(CC(=O)N[C@@H](Cc3c[nH]c4ccccc34)C(=O)O)cc(=O)oc2c1,4.51%
7,CCCCNc1ccc2c3c(cccc13)C(=O)N(CCCC)C2=O,-0.02%
8,OC(CNCC1CCCO1)Cn1c2ccc(Br)cc2c2cc(Br)ccc21 (centres undefined),12.3% (active)
9,Cc1ccc(CNC(=O)CC(C)S(=O)(=O)c2ccc3c(c2)NC(=O)CS3)o1 (centres undefined),45.8% (active)
10,CC(=O)c1cccc(NC(=S)NC2CCCCC2)c1,0.08%
11,CCOC(=O)C(CCCCCCC(NC(C)=O)(C(=O)OCC)C(=O)OCC)(NC(C)=O)C(=O)OCC,-0.02%
12,C=CCN1C(=O)/C(=C\C=C2\N(C)c3ccccc3C2(C)C)SC1=S,0.06%
13,CCCCN=C1N/C(=C\c2ccco2)C(=O)N1c1ccccc1,78.2% (active)
14,CCOc1ccc(NC(=O)COC(=O)CCN2C(=O)C3CC=CCC3C2=O)cc1OCC (centres undefined),0.5%
15,N=C1/C(=C\c2coc3ccccc3c2=O)C(=O)N=C2SC(c3ccncc3)=NN12,7.67%
16,CCC(/C=C1\Oc2ccc(OC)cc2N1C)=C\c1sc2ccccc2[n+]1CCCS(=O)(=O)[O-],4.9%
17,Cc1ccc(/C=C2/SC(=O)NC2=S)o1,6.76%
18,CCOC(=O)c1cc2c(=O)n3ccccc3nc2n(CCOC)c1=NC(=O)c1c(-c2c(F)cccc2Cl)noc1C,0.12%
19,CCCCCCn1c(=O)[nH]c2nc3cc(N)c(C)cc3nc2c1=O,45.6% (active)
20,COCCn1c(SCC(=O)Nc2ccc(NC(=O)c3ccco3)c(OC)c2)nc2ccccc2c1=O,1.13%

row,Structure (SMILES),fluorescence artifact activation
1,Cc1nc([N+](=O)[O-])c(Sc2nc3ccccc3n2C)n1Cc1ccccc1,17.2% (active)
2,CN1CCN(/N=C/c2ccc(OCc3ccccc3)cc2)CC1,107% (active)
3,CCn1nc(-c2ccccc2)c2nc3ccccc3nc21,4.1%
4,CC(C)(C)NC(=O)[C@@H]1CN(Cc2cccnc2)CCN1C[C@@H](O)C[C@@H](Cc1ccccc1)C(=O)N[C@H]1c2ccccc2C[C@H]1O,54.1% (active)
5,CCCCCCCC(=O)Nc1ccc(S(=O)(=O)Nc2nccs2)cc1,12.5% (active)
6,CN1C/C(=C\c2ccc(N3CCOCC3)cc2)C(=O)/C(=C/c2ccc(N3CCOCC3)cc2)C1,0.12%
7,Cc1ccsc1C1C=C(c2cccc(Br)c2)Nc2ncnn21 (centres undefined),-0.01%
8,CCOC(=O)c1cc(C#N)c(SCC(=O)c2cc(C#N)c(SC)nc2C)[nH]c1=O,6.31%
9,O=C(Nc1ccc(Cl)cn1)C1CCN(S(=O)(=O)c2cccs2)CC1,74.6% (active)
10,COc1ccc(NC(C)=O)cc1NC(=O)C1CCCN1C(=O)c1cccs1 (centres undefined),-0.02%
11,O=C(CSc1nc2ccccc2s1)NNC(=S)Nc1ccccc1,193% (active)
12,CCOc1ccc(N(C(=O)CNC(=O)c2ccco2)C(C(=O)NC2CCCC2)c2ccncc2)cc1 (centres undefined),0.08%
13,CCOC(=O)c1cnc2ccccc2c1Nc1ccc(C(=O)O)cc1,50% (active)
14,Cc1ccc(C2C(C#N)=C(N)SC(N)=C2C#N)cc1,0.33%
15,COc1ccc(Sc2ccc(-c3nc4cnccn4c3NC3CCCCC3)cc2OC)cc1,0.04%
16,CC1(C)CC(=O)C(CC2CCCCC2=O)C(=O)C1 (centres undefined),0.76%
17,COc1ccc(OC)c(/C=C/c2nc3ccccc3[nH]c2=O)c1,0.12%
18,COc1cc(/C=C/C(=O)CC(=O)/C=C/c2ccc(O)c(OC)c2)ccc1O,0.15%
19,O=C(Cc1nc2ccccc2[nH]c1=O)c1ccccc1,0.01%
